Experimental data published in ChEMBL document CHEMBL1155297, “Synthesis, antimicrobial and antioxidant activities of substituted pyrazoles, isoxazoles, pyrimidine and thioxopyrimidine derivatives” (2009).
Values after ≈ are worked out from the molar mass of the structure shown.

Experiments:
Type in all cases: functional
Fusarium solani [1] = test: Antifungal activity against Fusarium solani NCIM 1330 at 100 ug/disk after 48 hrs by agar disk diffusion method; settings: NCIM 1330, 48 h, read-out: IZ
How it was run: (§1)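 Fungal disc diffusion on nutrient agar plates pre-inoculated with each fungus. 6 mm sterile paper discs carried the compound in DMSO at the stated amount per disc. Plates were held at 37 °C, and inhibition-zone diameter was measured after 48 h. Values are the mean of three independent triplicate readings.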

Fusarium solani [2] = test: Antifungal activity against Fusarium solani NCIM 1330 at 200 ug/disk after 48 hrs by agar disk diffusion method; settings: NCIM 1330, 48 h, read-out: IZ; how it was run: as §1
Curvularia lunata [3] = test: Antifungal activity against Curvularia lunata NCIM 716 at 100 ug/disk after 48 hrs by agar disk diffusion method; settings: NCIM 716, 48 h, read-out: IZ; how it was run: as §1
Curvularia lunata [4] = test: Antifungal activity against Curvularia lunata NCIM 716 at 200 ug/disk after 48 hrs by agar disk diffusion method; settings: NCIM 716, 48 h, read-out: IZ; how it was run: as §1
Aspergillus niger [5] = test: Antifungal activity against Aspergillus niger NCIM 596 at 100 ug/disk after 48 hrs by agar disk diffusion method; settings: NCIM 596, 48 h, read-out: IZ; how it was run: as §1
Aspergillus niger [6] = test: Antifungal activity against Aspergillus niger NCIM 596 at 200 ug/disk after 48 hrs by agar disk diffusion method; settings: NCIM 596, 48 h, read-out: IZ; how it was run: as §1
Fusarium solani [7] = test: Antifungal activity against Fusarium solani NCIM 1330 after 48 hrs by microdilution susceptibility method; settings: NCIM 1330, 48 h
How it was run: (§2)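 Broth microdilution MIC; fungal suspensions were inoculated into wells containing compound dissolved in DMSO. Incubation was at 36 °C for 48 h. MIC was recorded as the lowest concentration with no turbidity. Ketoconazole was the reference antifungal.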

Curvularia lunata [8] = test: Antifungal activity against Curvularia lunata NCIM 716 after 48 hrs by microdilution susceptibility method; settings: NCIM 716, 48 h; how it was run: as §2
Aspergillus niger [9] = test: Antifungal activity against Aspergillus niger NCIM 596 after 48 hrs by microdilution susceptibility method; settings: NCIM 596, 48 h; how it was run: as §2
Staphylococcus aureus [10] = test: Antibacterial activity against Staphylococcus aureus NCIM 5021 at 100 ug/disk after 24 hrs by agar disk diffusion method; settings: NCIM 5021, 24 h, read-out: IZ
How it was run: (§3)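 Agar disc diffusion on nutrient agar plates pre-inoculated with each bacterium. Sterile 6 mm filter-paper discs were moistened with compound in DMSO at the stated per-disc amount. Plates were incubated at 37 °C, and the growth-inhibition zone diameter was read after 24 h. Each determination was run in triplicate, and the mean of three independent readings is reported.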

Staphylococcus aureus [11] = test: Antibacterial activity against Staphylococcus aureus NCIM 5021 at 200 ug/disk after 24 hrs by agar disk diffusion method; settings: NCIM 5021, 24 h, read-out: IZ; how it was run: as §3
Bacillus subtilis [12] = test: Antibacterial activity against Bacillus subtilis NCIM 2063 at 100 ug/disk after 24 hrs by agar disk diffusion method; settings: NCIM 2063, 24 h, read-out: IZ; how it was run: as §3
Bacillus subtilis [13] = test: Antibacterial activity against Bacillus subtilis NCIM 2063 at 200 ug/disk after 24 hrs by agar disk diffusion method; settings: NCIM 2063, 24 h, read-out: IZ; how it was run: as §3
Klebsiella pneumoniae [14] = test: Antibacterial activity against Klebsiella pneumoniae NCIM 2957 at 100 ug/disk after 24 hrs by agar disk diffusion method; settings: NCIM 2957, 24 h, read-out: IZ; how it was run: as §3
Klebsiella pneumoniae [15] = test: Antibacterial activity against Klebsiella pneumoniae NCIM 2957 at 200 ug/disk after 24 hrs by agar disk diffusion method; settings: NCIM 2957, 24 h, read-out: IZ; how it was run: as §3
Proteus vulgaris [16] = test: Antibacterial activity against Proteus vulgaris NCIM 2027 at 100 ug/disk after 24 hrs by agar disk diffusion method; settings: NCIM 2027, 24 h, read-out: IZ; how it was run: as §3
Proteus vulgaris [17] = test: Antibacterial activity against Proteus vulgaris NCIM 2027 at 200 ug/disk after 24 hrs by agar disk diffusion method; settings: NCIM 2027, 24 h, read-out: IZ; how it was run: as §3
Staphylococcus aureus [18] = test: Antibacterial activity against Staphylococcus aureus NCIM 5021 after 24 hrs by microdilution susceptibility method; settings: NCIM 5021, 24 h
How it was run: (§4)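 MIC by microdilution susceptibility; compounds in DMSO, bacterial suspensions inoculated into wells. Incubation was at 36 °C for 24 h. MIC is the lowest compound concentration showing no turbidity. Chloramphenicol served as reference antibacterial.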

Bacillus subtilis [19] = test: Antibacterial activity against Bacillus subtilis NCIM 2063 after 24 hrs by microdilution susceptibility method; settings: NCIM 2063, 24 h; how it was run: as §4
Klebsiella pneumoniae [20] = test: Antibacterial activity against Klebsiella pneumoniae NCIM 2957 after 24 hrs by microdilution susceptibility method; settings: NCIM 2957, 24 h; how it was run: as §4
Proteus vulgaris [21] = test: Antibacterial activity against Proteus vulgaris NCIM 2027 after 24 hrs by microdilution susceptibility method; settings: NCIM 2027, 24 h; how it was run: as §4
[22] = system: Radical scavenging activity; test: Antioxidant activity assessed as DPPH free radical scavenging activity at 100 uM after 20 mins
How it was run: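 DPPH scavenging: compound solutions were added to DPPH in dioxane/ethanol and kept at ambient temperature for 20 min. Absorbance was read at 517 nm. The test–control difference was expressed as percent DPPH radical scavenging.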

[23] = Antioxidant activity assessed as nitric oxide production at 100 uM after 120 mins by Griess reagent method
How it was run: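 Nitric oxide assay with Griess read-out. At intervals, 0.5 ml of incubation solution was mixed with 0.5 ml Griess reagent (1% sulfanilamide, 0.1% N-naphthylethylenediamine dihydrochloride, 2% o-phosphoric acid in water). The control received an equal amount of solvent and was handled identically.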

Row | SMILES | zone of inhibition at 100 µg/disc (Fusarium solani [1]) | zone of inhibition at 200 µg/disc (Fusarium solani [2]) | zone of inhibition at 100 µg/disc (Curvularia lunata [3]) | zone of inhibition at 200 µg/disc (Curvularia lunata [4]) | zone of inhibition at 100 µg/disc (Aspergillus niger [5]) | zone of inhibition at 200 µg/disc (Aspergillus niger [6]) | MIC (Fusarium solani [7]) | MIC (Curvularia lunata [8]) | MIC (Aspergillus niger [9]) | zone of inhibition at 100 µg/disc (Staphylococcus aureus [10]) | zone of inhibition at 200 µg/disc (Staphylococcus aureus [11]) | zone of inhibition at 100 µg/disc (Bacillus subtilis [12]) | zone of inhibition at 200 µg/disc (Bacillus subtilis [13]) | zone of inhibition at 100 µg/disc (Klebsiella pneumoniae [14]) | zone of inhibition at 200 µg/disc (Klebsiella pneumoniae [15]) | zone of inhibition at 100 µg/disc (Proteus vulgaris [16]) | zone of inhibition at 200 µg/disc (Proteus vulgaris [17]) | MIC (Staphylococcus aureus [18]) | inhibition [22] | inhibition [23] | also measured
1 | CC(=O)N1CCN(c2ccc(OCC3COC(Cn4ccnc4)(c4ccc(Cl)cc4Cl)O3)cc2)CC1 (stereo unspecified) [KETOCONAZOLE] | 38 mm | 42 mm | 41 mm | 44 mm | 36 mm | 39 mm | 12.5 µg/mL (≈ 23.5 µM) | 6.25 µg/mL (≈ 11.8 µM) | 6.25 µg/mL (≈ 11.8 µM) |  |  |  |  |  |  |  |  |  |  |  | 
2 | N=C1ON=C(N)C1C(CS(=O)(=O)c1ccc(Cl)cc1)S(=O)(=O)c1ccc(Cl)cc1 (stereo unspecified) | 33 mm | 35 mm | 31 mm | 33 mm | 29 mm | 32 mm | 100 µg/mL (≈ 210 µM) | 50 µg/mL (≈ 105 µM) | 50 µg/mL (≈ 105 µM) | 32 mm | 33 mm | 31 mm | 34 mm | 26 mm | 29 mm | 28 mm | 30 mm | 50 µg/mL (≈ 105 µM) | 94.5% | 95.4% | MIC (Bacillus subtilis [19]): 50 µg/mL (≈ 105 µM); MIC (Klebsiella pneumoniae [20]): 100 µg/mL (≈ 210 µM); MIC (Proteus vulgaris [21]): 100 µg/mL (≈ 210 µM)
3 | O=C(N[C@H](CO)[C@H](O)c1ccc([N+](=O)[O-])cc1)C(Cl)Cl [CHLORAMPHENICOL] |  |  |  |  |  |  |  |  |  | 35 mm | 41 mm | 38 mm | 44 mm | 37 mm | 42 mm | 42 mm | 45 mm | 6.25 µg/mL (≈ 19.3 µM) |  |  | MIC (Bacillus subtilis [19]): 6.25 µg/mL (≈ 19.3 µM); MIC (Klebsiella pneumoniae [20]): 12.5 µg/mL (≈ 38.7 µM); MIC (Proteus vulgaris [21]): 12.5 µg/mL (≈ 38.7 µM)
4 | Cc1ccc(S(=O)(=O)CC(C2C(N)=NC(=S)N=C2N)S(=O)(=O)c2ccc(C)cc2)cc1 (stereo unspecified) | 19 mm | 21 mm | 21 mm | 23 mm | 17 mm | 20 mm |  |  |  | 21 mm | 24 mm | 20 mm | 22 mm | 19 mm | 21 mm | 20 mm | 20 mm |  | 38.7% | 39.9% | 
5 | CN1C(=N)C(C(CS(=O)(=O)c2ccc(Cl)cc2)S(=O)(=O)c2ccc(Cl)cc2)C(=N)N(C)C1=O (stereo unspecified) | 16 mm | 19 mm | 17 mm | 21 mm | 15 mm | 17 mm |  |  |  | 16 mm | 18 mm | 15 mm | 17 mm | 12 mm | 14 mm | 11 mm | 13 mm |  | 31.6% | 30.2% | 
